Experiment [1] can be described thus: Her2 expression decrease, cell viability multiplex – SKBR3 breast tumor cells, AlphaScreen, ATP viability, primary screen (AID 461).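 On Her2 level: lower value means less Her2 protein in the cells.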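 On viability: percent of carrier control wells set as 100% viability.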 Particulars: SKBR3 Her2 protein level, 18-24 h, measured here: SKBR3 viability, ATP luminescence, at 10 µM.
Experiment [2] deals with Receptor tyrosine-protein kinase erbB-2 (Homo sapiens) (UniProt P04626). The description is as above. Conditions: 18-24 h, at 10 µM, stronger effect = lower value.
Receptor tyrosine-protein kinase erbB-2 (Homo sapiens), sequence (P04626 whole entry, looked up): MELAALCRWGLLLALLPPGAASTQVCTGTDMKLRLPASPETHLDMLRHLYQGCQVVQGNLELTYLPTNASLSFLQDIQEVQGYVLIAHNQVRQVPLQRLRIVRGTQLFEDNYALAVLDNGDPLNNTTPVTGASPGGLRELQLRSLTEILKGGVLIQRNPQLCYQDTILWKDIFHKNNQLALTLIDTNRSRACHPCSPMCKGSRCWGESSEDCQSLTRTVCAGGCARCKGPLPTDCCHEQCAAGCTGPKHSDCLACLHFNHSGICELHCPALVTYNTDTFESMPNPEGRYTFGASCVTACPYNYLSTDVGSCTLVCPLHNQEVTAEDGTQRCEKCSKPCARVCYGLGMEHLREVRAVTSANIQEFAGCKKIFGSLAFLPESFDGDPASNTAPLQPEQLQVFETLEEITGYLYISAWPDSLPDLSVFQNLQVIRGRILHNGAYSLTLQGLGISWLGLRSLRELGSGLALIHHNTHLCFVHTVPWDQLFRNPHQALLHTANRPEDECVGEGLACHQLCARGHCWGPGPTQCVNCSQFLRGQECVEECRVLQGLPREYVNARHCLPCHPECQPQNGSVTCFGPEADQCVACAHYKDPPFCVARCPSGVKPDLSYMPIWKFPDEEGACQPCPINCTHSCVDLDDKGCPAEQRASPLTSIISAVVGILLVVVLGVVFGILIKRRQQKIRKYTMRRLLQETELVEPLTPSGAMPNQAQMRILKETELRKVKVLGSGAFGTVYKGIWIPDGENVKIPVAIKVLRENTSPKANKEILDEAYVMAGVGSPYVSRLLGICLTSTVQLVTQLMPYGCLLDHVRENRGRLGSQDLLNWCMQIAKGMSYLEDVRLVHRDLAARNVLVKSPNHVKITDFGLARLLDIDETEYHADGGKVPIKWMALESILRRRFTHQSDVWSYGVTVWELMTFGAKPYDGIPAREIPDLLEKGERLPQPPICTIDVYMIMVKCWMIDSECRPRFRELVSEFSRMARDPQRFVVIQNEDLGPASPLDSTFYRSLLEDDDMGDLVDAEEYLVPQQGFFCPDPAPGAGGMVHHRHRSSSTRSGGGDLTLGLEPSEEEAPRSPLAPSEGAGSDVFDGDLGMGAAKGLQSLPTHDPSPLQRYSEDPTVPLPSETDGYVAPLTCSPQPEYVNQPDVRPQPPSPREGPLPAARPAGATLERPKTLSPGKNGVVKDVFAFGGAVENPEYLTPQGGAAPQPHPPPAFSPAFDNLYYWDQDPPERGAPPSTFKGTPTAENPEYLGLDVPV
Experiment [3] can be described thus: reduced viability of SK-BR-3 breast cancer cells – cell-based, 24 h, human, pilot screen (AID 572;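 active means viability at or below 10% of carrier control in both of two separate runs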;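 further: compound exposure lasted between 18 and 24 h rather than exactly 24 h; 100% = carrier-treated control wells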). Conditions: SK-BR-3 viability, CellTiter-Glo luminescence, at 10 µM, stronger effect = lower value. On the technique in general: In ATP-based viability assays light output follows the ATP content of the culture.
Experiment [4] is described as follows: HUVEC growth inhibition – cell-based, human, primary screen (AID 575;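 active means viability at or below 30% in both replicate assays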;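 further: 100% = median of untreated cell wells with 0.1% DMSO on each plate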). Particulars: HUVEC proliferation, CellTiter-Glo luminescence, 72 h; at 10 µM; stronger effect = lower value. An outline of the steps: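 Assay system: primary human umbilical vein endothelial cells / Buffer or medium: endothelial basal medium with 2% FBS plus growth supplements / Compound dosing: one dose, 10 µM final, 0.1% DMSO / Timing: 72 h treatment at 37 °C / Signal: CTG luminescence / Benchmarks: 32 DMSO-only cell-control wells (high), 32 MePR drug-control wells (low) per plate / Plate: collagen-coated 384-well format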

Experiment [5] in a line: H69AR cell proliferation blockers – human, duplicate replicates, primary screen (AID 580;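 active means viability at or under a set limit in both replicates, limit being median viability minus 3 SD, cut at about 48% in these data, passing the limit was not always enough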;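 further: 100% = mean luminescence of untreated wells and 0% = no signal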). Conditions: H69AR lung tumor cells viability, ATP luminescence, 72 h; at 10 µM; stronger effect = lower value.
Experiment [6] can be described thus: MRP1 drug-resistance reversers in H69AR cells – cell-based, doxorubicin co-treatment, pilot screen (AID 601;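 active means viability loss from added drug above about 55%, and viability with drug at most 40%, in both replicates, limit read from the data, passing the limit was not always enough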). Conditions: CellTiter-Glo, 72 h, at 10 µM; for differential viability (reversal): stronger effect = higher value.
A short description of experiment [7]: yeast transport mutant growth inhibition pilot in 384-well plates, post-Golgi transport modulator project (AID 636; in the data active means inhibition above about 31%). Conditions: absorbance 615 nm, about 18 h, stronger effect = higher value.
Experiment [8] in a line: growth suppression of yeast trafficking mutant, preliminary HTS, modulators of trafficking downstream of Golgi apparatus project, 1536-format plate, OD 615 nm (AID 637; in the data active means inhibition above about 30%). Conditions: yeast transport mutant growth, absorbance 615 nm, 18 h; stronger effect = higher value.
The mark [9] stands for this setting: H69AR cells + 2 uM doxorubicin, measured here: viability with 2 uM doxorubicin, stronger effect = lower value.
[10] abbreviates: H69AR cells, compound alone cytotoxicity.

Activity calls are given as the source filed them.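 How the source made its calls, unless noted: active means Her2 level under about 52% in both replicate screens, with viability over 70% of control (limit read from the data); inconclusive means Her2 under the limit in one screen only, or viability under 70%; inactive means Her2 level above the set limit.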

As usually defined, the viability is a read-out of living cells in per cent, often relative to untreated cells. The inhibition is the relative decrease from the control value, in per cent.

As for `Cc1ccccc1N1C(N)=NC(N)=NC1(C)C`, the viability in experiment [1] is 107%; in experiment [3], 107% (inactive); in experiment [4], 98.3% (inactive); in experiment [5], 90.6% (inactive); in experiment [6] (setting [9]), 91.5%; in experiment [6] (setting [10]), 90.6%. In experiment [2], the Her2 level was 84% (inactive). Besides, the differential viability (reversal) in experiment [6] (H69AR cells + 2 uM doxorubicin) was -0.97% (inactive). The figures for the inhibition in experiment [7] and in experiment [8] were -3.9% (inactive) and -3.17% (inactive), respectively.

Turning to `COc1ccc(-c2cc3n(n2)CCc2nc4ccccc4n2-3)cc1`, the viability in experiment [1] was 95.5%; in experiment [3] it was 95.5% (inactive); in experiment [4], 87% (inactive); in experiment [5], 93.3% (inactive); in experiment [6] (setting [9]), 86.7%; in experiment [6] (setting [10]), 93.3%. In addition, in experiment [2], the Her2 level was 70% (inactive). In experiment [6] (H69AR cells + 2 uM doxorubicin), the differential viability (reversal) was 6.67% (inactive). Besides, the inhibition is -5.2% (inactive) in experiment [7] and 0.48% (inactive) in experiment [8].

`COC(=O)c1ccccc1NS(=O)(=O)c1ccc(F)cc1`: the viability in experiment [1] is 120%; in experiment [3] it was 120% (inactive); in experiment [4], 104% (inactive); in experiment [5], 102% (inactive); in experiment [6] (setting [9]) it was 88.4%; in experiment [6] (setting [10]) it was 102%. Further, the Her2 level in experiment [2] is 83.5% (inactive). Moreover, the differential viability (reversal) in experiment [6] (H69AR cells + 2 uM doxorubicin) was 13.1% (inactive). Moreover, the inhibition is -7.26% (inactive) in experiment [7] and -3.49% (inactive) in experiment [8].

Take `Cc1cc(NC(=O)CSc2ccc3nnc(-c4cccc(F)c4)n3n2)no1`: the viability is 108% in experiment [1]; 108% (inactive) in experiment [3]; 103% (inactive) in experiment [4]; 94.6% (inactive) in experiment [5]; 86.4% in experiment [6] (setting [9]); 94.6% in experiment [6] (setting [10]). Further, in experiment [2], the Her2 level was 102% (inactive). The differential viability (reversal) in experiment [6] (H69AR cells + 2 uM doxorubicin) was 8.17% (inactive). Besides, the inhibition in experiment [7] was -4.19% (inactive); in experiment [8], -4.17% (inactive).

For `CC1=CC2=C(OC1N(C)C)c1cccc3cccc(c13)C2=O` (stereo not given), the viability in experiment [1] is 106%; in experiment [3] it was 106% (inactive); in experiment [4], 83% (inactive); in experiment [5], 78.5% (inactive); in experiment [6] (setting [9]), 78.9%; in experiment [6] (setting [10]), 78.5%. Besides, the Her2 level in experiment [2] was 65% (inactive). For the same molecule, in experiment [6] (H69AR cells + 2 uM doxorubicin), the differential viability (reversal) was -0.375% (inactive). In addition, the inhibition in experiment [7] is 2.21% (inactive); in experiment [8], 6.17% (inactive).

As to `CC(NS(=O)(=O)c1ccc(F)cc1)C(c1cccs1)N1CCN(C)CC1` (stereo not given), the viability in experiment [1] was 118%; in experiment [3] it was 118% (inactive); in experiment [4] it was 87.9% (inactive); in experiment [5], 96.7% (inactive); in experiment [6] (setting [9]), 82.3%; in experiment [6] (setting [10]), 96.7%. Further, the Her2 level in experiment [2] was 133% (inactive). The differential viability (reversal) in experiment [6] (H69AR cells + 2 uM doxorubicin) was 14.4% (inactive). Moreover, the inhibition in experiment [7] is -3.29% (inactive); in experiment [8], -5.67% (inactive).

As for `Cc1ccc(/C(O)=C2/C(=O)C(=O)N(Cc3ccco3)C2c2cccs2)cc1` (stereo not given), the viability was 103% in experiment [1]; 103% (inactive) in experiment [3]; 101% (inactive) in experiment [4]; 67.6% (inactive) in experiment [5]; 80.7% in experiment [6] (setting [9]); 67.6% in experiment [6] (setting [10]). In addition, the Her2 level in experiment [2] is 114% (inactive). For the same molecule, in experiment [6] (H69AR cells + 2 uM doxorubicin), the differential viability (reversal) was -13.1% (inactive). The inhibition in experiment [7] is -5.21% (inactive); in experiment [8] it was -7.78% (inactive).

In the case of `COC(=O)c1ccc(NC(=O)Cn2nnc3ccccc32)cc1`, the viability in experiment [1] was 94%; in experiment [3] it was 94% (inactive); in experiment [4], 109% (inactive); in experiment [5] it was 108% (inactive); in experiment [6] (setting [9]) it was 90%; in experiment [6] (setting [10]), 108%. In experiment [2], the Her2 level was 82.5% (inactive). Moreover, the differential viability (reversal) in experiment [6] (H69AR cells + 2 uM doxorubicin) is 17.7% (inactive). In addition, the inhibition in experiment [7] is 0.13% (inactive); in experiment [8] it was 0% (inactive).

For the molecule `COc1ccc2c(c1)C(C)=CC(C)(C)N2C(=O)C(C)N1C(=O)c2ccccc2C1=O` (stereo not given), the viability in experiment [1] is 109%; in experiment [3] it was 109% (inactive); in experiment [4], 81.6% (inactive); in experiment [5] it was 85.7% (inactive); in experiment [6] (setting [9]), 87%; in experiment [6] (setting [10]), 85.7%. Moreover, in experiment [2], the Her2 level was 104% (inactive). The differential viability (reversal) in experiment [6] (H69AR cells + 2 uM doxorubicin) is -1.3% (inactive). Besides, the inhibition was -5.71% (inactive) in experiment [7] and -3.33% (inactive) in experiment [8].

Consider `Cc1cc(S(=O)(=O)NC2CCCCC2)ccc1OCC(=O)NCc1ccccn1`, for which the viability in experiment [1] was 91.5%; in experiment [3] it was 91.5% (inactive); in experiment [4], 105% (inactive); in experiment [5] it was 99.1% (inactive); in experiment [6] (setting [9]), 92.8%; in experiment [6] (setting [10]) it was 99.1%. Moreover, the Her2 level in experiment [2] was 84% (inactive). In experiment [6] (H69AR cells + 2 uM doxorubicin), the differential viability (reversal) is 6.34% (inactive). For the same molecule, the inhibition is -0.53% (inactive) in experiment [7] and 4.52% (inactive) in experiment [8].

Regarding `O=C(NCC1COc2ccccc2O1)C1CCCN(S(=O)(=O)c2cnc[nH]2)C1` (stereo not given), the viability is 88% in experiment [1]; 88% (inactive) in experiment [3]; 91.9% (inactive) in experiment [4]; 109% (inactive) in experiment [5]; 89.7% in experiment [6] (setting [9]); 109% in experiment [6] (setting [10]). In addition, the Her2 level in experiment [2] was 101% (inactive). The differential viability (reversal) in experiment [6] (H69AR cells + 2 uM doxorubicin) was 18.9% (inactive). Further, the inhibition was -2.13% (inactive) in experiment [7] and -2.95% (inactive) in experiment [8].

For `COc1ccc(C2(CN(C(C)=O)C(C)=O)CCCC2)cc1OC`, the viability is 89.5% in experiment [1]; 89.5% (inactive) in experiment [3]; 114% (inactive) in experiment [4]; 90.4% (inactive) in experiment [5]; 88.7% in experiment [6] (setting [9]); 90.4% in experiment [6] (setting [10]). Moreover, the Her2 level in experiment [2] was 93% (inactive). Also, the differential viability (reversal) in experiment [6] (H69AR cells + 2 uM doxorubicin) was 1.69% (inactive). In addition, the inhibition in experiment [7] was -4.8% (inactive); in experiment [8], -4.92% (inactive).

Regarding `CCOC(=O)CSc1cn2c(n1)CCC2`, the viability in experiment [1] was 99.5%; in experiment [3] it was 99.5% (inactive); in experiment [4], 92% (inactive); in experiment [5] it was 92.4% (inactive); in experiment [6] (setting [9]), 94.7%; in experiment [6] (setting [10]), 92.4%. Further, in experiment [2], the Her2 level is 103% (inactive). The differential viability (reversal) in experiment [6] (H69AR cells + 2 uM doxorubicin) was -2.28% (inactive). Further, the values for the inhibition in experiment [7] and in experiment [8] were -0.79% (inactive) and -8.87% (inactive), respectively.

As for `C=CCOc1nc(N2CCCC2)nc(N2CCCC2)n1`, the viability in experiment [1] was 89%; in experiment [3] it was 89% (inactive); in experiment [4], 83.1% (inactive); in experiment [5], 92.7% (inactive); in experiment [6] (setting [9]) it was 81.1%; in experiment [6] (setting [10]), 92.7%. In experiment [2], the Her2 level was 91% (inactive). Besides, the differential viability (reversal) in experiment [6] (H69AR cells + 2 uM doxorubicin) was 11.6% (inactive). Further, the values for the inhibition in experiment [7] and in experiment [8] were -3.55% (inactive) and -2% (inactive), respectively.
